Results: ChEMBL document CHEMBL1130160 (J Med Chem, 1997)
Active and inactive are the calls of the source. No cut-off for these calls is given here.

Tests used:
[1] = system: Rattus norvegicus; test: Percent decrease in serum cholesterol relative to OVX control at 10 mg/kg in rat was determined (in vivo); type: functional
In short: (§1)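 OVX Sprague–Dawley rats (75 days old), 5–6 per group, dosed once daily by oral gavage for 4 consecutive days, starting 14 days after ovariectomy. Vehicle was 20% β-hydroxycyclodextrin at 1 mL/kg, or 1.5% carboxymethylcellulose in some cases. Rats were fasted after the last dose and bled by cardiac puncture next morning.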

[2] = target: T1, Estrogen receptor (Homo sapiens, UniProt Q92731+P03372); conditions: mcf7
[3] = system: Rattus norvegicus; test: Minimum effective dose at which significant increase in uterine eosinophil peroxidase (EPO) activity in rat was determined (in vivo); type: functional; conditions: read-out: MED
[4] = system: Rattus norvegicus; test: Eosinophil peroxidase activity expressed as Vmax was determined in rat (in vivo); type: functional
[5] = system: Rattus norvegicus; test: Minimum effective dose at which significant increase in uterine weight/body weight in rat was determined (in vivo); expressed as % increase relative to ovariectomized (OVX) controls; type: functional
In short: (§2)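 In 75-day OVX Sprague–Dawley rats dosed orally for 4 days, beginning 2 weeks post-ovariectomy with 5–6 rats per group, whole uteri were weighed the morning after fasting. MED is the lowest dose giving a significant (p≤0.05) rise in uterine weight/body weight, expressed as % increase over OVX controls ±SE.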

[6] = system: Rattus norvegicus; test: Percent decrease in serum cholesterol relative to OVX control at 0.1 mg/kg in rat was determined (in vivo); type: functional; in short: as §1
[7] = system: Rattus norvegicus; test: Percent decrease in serum cholesterol relative to OVX control at 1 mg/kg in rat; type: functional; in short: as §1
[8] = system: Rattus norvegicus; test: Minimum effective dose at which significant increase in uterine weight/body weight in rat was determined (in vivo); type: functional; conditions: read-out: MED; in short: as §2
[9] = system: Rattus norvegicus; test: Dose required to reduce serum cholesterol by 50% relative to OVX controls was determined (in vivo); type: functional; in short: as §1
[10] = system: Rattus norvegicus; test: Percent decrease in serum cholesterol relative to OVX control at 10 mg/kg in rats; type: functional; in short: as §1
[11] = system: Rattus norvegicus; test: Percent decrease in serum cholesterol relative to OVX control at 0.1 mg/kg in rats; type: functional; in short: as §1
[12] = system: Rattus norvegicus; test: Percent decrease in serum cholesterol relative to OVX control at 1.0 mg/kg in rats; type: functional; in short: as §1
[13] = target: T1, Estrogen receptor; test: In vitro relative binding affinity by competition with [3H]17-beta-estradiol for estrogen receptor in MCF-7 cell lysate; Not active at the doses tested; type: cell-based
In short: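 Human MCF-7 cell lysate (0.5–1.0 mg/mL total protein) incubated 18 h at 4 °C with 0.5 nM [3H]17β-estradiol and serial dilutions of test compound. Unbound radioligand removed with dextran/charcoal and centrifugation; bound label in the supernatant counted by scintillation. RBA = IC50(17β-estradiol)/IC50(test compound) × 100.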

[14] = system: MCF7; test: Inhibition of MCF-7 cell proliferation stimulated by 10e-[…] M 17-beta-estradiol; Not active at the doses tested; type: functional, cell-based, Homo sapiens
[15] = system: Rattus norvegicus; test: Percent protection of bone mineral density in the distal femur of OVX rat at a dose of 1 mg/kg/day; type: functional
In short: (§3)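 OVX Sprague–Dawley rats (6-month old, or 75-day old in one case) were dosed orally each day for 35 days, starting 4 days after ovariectomy. Digitized X-rays of the right distal femoral metaphysis gave BMD. % protection = (test − OVX)/(sham − OVX) × 100, reported ±SE.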

[16] = system: Rattus norvegicus; test: Percent protection of bone mineral density in the distal femur of 75-days old OVX rat at a dose of 10 mg/kg/day; type: functional; in short: as §3
[17] = system: Rattus norvegicus; test: Percent protection of bone mineral density in the distal femur of 75-days old OVX rat at a dose of 0.01 mg/kg/day; type: functional; in short: as §3
[18] = system: Rattus norvegicus; test: Percent protection of bone mineral density in the distal femur of 75-days old OVX rat at a dose of 0.1 mg/kg/day; type: functional; in short: as §3

| IC50 [2] [nM] | relative binding affinity (RBA) [13] | IC50 [14] | SMILES | Decrease [1] [%] | minimal effective dose [3] [mg/kg] | Increase [4] [Vmax] | Increase [5] [%] | Decrease [6] [%] | Decrease [7] [%] | minimal effective dose [8] [mg/kg] | ED50 [9] [mg/kg] | Decrease [10] [%] | Decrease [11] [%] | Decrease [12] [%] | Protection [15] [%] | Protection [16] [%] | Protection [17] [%] | Protection [18] [%] |
| --- | --- | --- | --- | --- | --- | --- | --- | --- | --- | --- | --- | --- | --- | --- | --- | --- | --- | --- |
| 1000 |  |  | O=C(c1ccc(OCCN2CCCCC2)cc1)c1c(-c2ccc(C(F)(F)F)cc2)sc2cc(O)ccc12 |  | 5 |  |  |  |  | 5 | 0.4 | 71.5 |  |  |  |  |  |  |
| 35 |  |  | Cl.O=C(c1ccc(OCCN2CCCCC2)cc1)c1c(-c2ccc(O)cc2)sc2ccccc12 | 67.4 | > 10 |  | 39.2 | 70.7 | 69.9 | 0.1 | < 0.1 |  |  |  | 41.8 | 26.7 | -1.3 | -4 |

More lines, now with the values behind:

| SMILES | IC50 [2] [nM] | relative binding affinity (RBA) [13] | IC50 [14] | Decrease [1] [%] | minimal effective dose [3] [mg/kg] | Increase [4] [Vmax] | Increase [5] [%] | Decrease [6] [%] | Decrease [7] [%] | minimal effective dose [8] [mg/kg] | ED50 [9] [mg/kg] | Decrease [10] [%] | Decrease [11] [%] | Decrease [12] [%] | Protection [15] [%] | Protection [16] [%] | Protection [17] [%] | Protection [18] [%] |
| --- | --- | --- | --- | --- | --- | --- | --- | --- | --- | --- | --- | --- | --- | --- | --- | --- | --- | --- |
| CC(C)c1ccc(-c2sc3cc(O)ccc3c2C(=O)c2ccc(OCCN3CCCCC3)cc2)cc1 | 30 |  |  | 48.5 | 1 | 33.3 | 24.9 | -24.1 | 47.1 | 0.1 | 3.6 |  |  |  |  |  |  |  |
| O=C(c1ccc(OCCN2CCCCC2)cc1)c1c(Cc2ccc(O)cc2)sc2cc(O)ccc12 | 5 |  |  |  | > 10 |  | 36.9 |  |  | 5 | 4 | 54 | -17.6 | 41.7 |  |  |  |  |
| O=C(O)c1ccc2c(C(=O)c3ccc(OCCN4CCCCC4)cc3)c(-c3ccc(O)cc3)sc2c1 |  | inactive | Not Active | 53.3 | > 10 |  | 40.8 | -16.4 | 12.5 | 1 | 9 |  |  |  |  |  |  |  |
| CCc1ccc(-c2sc3cc(O)ccc3c2C(=O)c2ccc(OCCN3CCCCC3)cc2)cc1 | 5 |  |  | 57.4 | 1 | 39.9 | 29.7 | 3.3 | 37.2 | 10 | 4.3 |  |  |  |  |  |  |  |
